This note sets out measurements from ChEMBL document CHEMBL1149315, “Insertion of an aspartic acid moiety into cyclic pseudopeptides: synthesis and biological characterization of potent antagonists for the human Tachykinin NK-2 receptor” (J Med Chem, 2004).

Molecules are shown by their SMILES.

The term Ki denotes the dissociation constant of the complex between target and ligand, obtained from inhibition or displacement. Lower therefore signals a stronger hold on the target. For orientation: pKb means −log10 of the Kb, conventionally taken in molar units.

Assay [1] concerns the target T1, Substance-K receptor (Homo sapiens, UniProt P21452).
T1 sequence (P21452 whole entry): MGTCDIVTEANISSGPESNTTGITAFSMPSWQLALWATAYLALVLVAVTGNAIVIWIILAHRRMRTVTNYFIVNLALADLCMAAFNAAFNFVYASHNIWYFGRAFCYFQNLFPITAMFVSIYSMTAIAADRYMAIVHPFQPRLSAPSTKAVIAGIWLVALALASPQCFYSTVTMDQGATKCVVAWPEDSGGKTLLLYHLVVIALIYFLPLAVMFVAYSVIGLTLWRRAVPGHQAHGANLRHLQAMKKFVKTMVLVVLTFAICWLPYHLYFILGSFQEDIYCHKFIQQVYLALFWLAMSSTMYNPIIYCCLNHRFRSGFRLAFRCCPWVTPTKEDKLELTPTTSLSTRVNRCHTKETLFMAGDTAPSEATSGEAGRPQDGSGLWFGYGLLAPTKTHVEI
The assay can be described thus: Displacement of [125I]neurokinin A from human NK2 receptor expressed in CHOK1 cells. It counts as cell-based, CHO-K1. A digest of the protocol: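 Competition binding was run on membranes of cells stably transfected with the human receptor: U-373MG for NK-1, CHO-K1 for NK-2 and NK-3. NK-1 used [3H][Sar9]SP sulfone at 1.2 nM. Affinity is given as pKi (−log Ki).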
For orientation: Displacement assays read how much labelled ligand stays bound in the presence of the test substance.

In assay [2] the target is T2, Substance-K receptor (Rattus norvegicus) (UniProt P16610).
T2 sequence (whole entry): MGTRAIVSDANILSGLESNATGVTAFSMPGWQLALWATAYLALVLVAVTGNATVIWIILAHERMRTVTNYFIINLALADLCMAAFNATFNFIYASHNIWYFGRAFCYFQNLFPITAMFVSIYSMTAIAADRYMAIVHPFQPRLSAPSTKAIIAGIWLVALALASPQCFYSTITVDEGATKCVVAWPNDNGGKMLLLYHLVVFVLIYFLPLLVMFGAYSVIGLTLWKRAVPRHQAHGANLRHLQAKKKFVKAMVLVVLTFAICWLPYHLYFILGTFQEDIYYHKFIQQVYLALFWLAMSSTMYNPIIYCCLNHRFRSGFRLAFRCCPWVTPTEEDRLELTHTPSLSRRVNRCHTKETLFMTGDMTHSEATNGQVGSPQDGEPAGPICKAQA
As to the kind of experiment: Antagonist activity at NK2 receptor in rat urinary bladder assessed as effect on beta-Ala8]NKA(4-10)-induced mechanical activity. To be noted: filed as antagonist. It counts as functional. In outline:
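Isolated smooth muscle strips were held in oxygenated (96% O2/4% CO2) Krebs–Henseleit at NaCl 119, NaHCO3 25, KH2PO4 1.2, MgSO4 1.5, CaCl2 2.5, KCl 4.7 and glucose 11 mM. Cumulative agonist concentration–response curves were run after 15 min antagonist incubation. pKB = log(dose ratio − 1) − log[antagonist], as the mean of individual values.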

Regarding `CC(=O)N1CCN([C@@H]2CC(=O)N[C@@H](Cc3c[nH]c4ccccc34)C(=O)N[C@@H](Cc3ccccc3)C(=O)N[C@H](Cc3ccccc3)CNC2=O)CC1`, the Ki in assay [1] is 0.126 nM (antagonist). The pKb in assay [2] is 9.6. With `CN(C1CCOCC1)[C@@H]1CC(=O)N[C@@H](Cc2c[nH]c3ccccc23)C(=O)N[C@@H](Cc2ccccc2)C(=O)N[C@H](Cc2ccccc2)CNC1=O`, in assay [1], the Ki is on record as 0.158 nM (antagonist). Moreover, the pKb in assay [2] was 8.8. Turning to `O=C1C[C@@H](NC[C@H](O)[C@@H](O)[C@H](O[C@@H]2O[C@H](CO)[C@H](O)[C@H](O)[C@H]2O)[C@H](O)CO)C(=O)NC[C@@H](Cc2ccccc2)NC(=O)[C@H](Cc2ccccc2)NC(=O)[C@H](Cc2c[nH]c3ccccc23)N1`, the Ki in assay [1] was 1.26 nM (antagonist). Also, the pKb in assay [2] was 8.2. Consider `O=C1C[C@@H](NC2CCSCC2)C(=O)NC[C@@H](Cc2ccccc2)NC(=O)[C@H](Cc2ccccc2)NC(=O)[C@H](Cc2c[nH]c3ccccc23)N1`, for which the Ki in assay [1] is reported as 0.1 nM (antagonist). Also, in assay [2], the pKb was 7.8. Turning to `CC(=O)N[C@@H]1[C@@H](O)[C@H](O)[C@@H](CO)O[C@H]1NC(=O)C[C@H](NC(C)=O)C(=O)N[C@@H]1CC(=O)N[C@@H](Cc2c[nH]c3ccccc23)C(=O)N[C@@H](Cc2ccccc2)C(=O)N[C@H](Cc2ccccc2)CNC1=O`, the Ki in assay [1] was 25.1 nM (antagonist). The pKb in assay [2] is 7.7. The matching figures for `O=C1C[C@@H](N2CCC(N3CCOCC3)CC2)C(=O)NC[C@@H](Cc2ccccc2)NC(=O)[C@H](Cc2ccccc2)NC(=O)[C@H](Cc2c[nH]c3ccccc23)N1`: 0.2 nM (antagonist) and 8.9. Take `CC(=O)N[C@@H](CN[C@@H]1CC(=O)N[C@@H](Cc2c[nH]c3ccccc23)C(=O)N[C@@H](Cc2ccccc2)C(=O)N[C@H](Cc2ccccc2)CNC1=O)[C@@H](O)[C@H](O)[C@H](O)CO`: the Ki in assay [1] is listed as 2 nM (antagonist). Also, in assay [2], the pKb is 8.1.

`CN1CCN([C@@H]2CC(=O)N[C@@H](Cc3c[nH]c4ccccc34)C(=O)N[C@@H](Cc3ccccc3)C(=O)N[C@H](Cc3ccccc3)CNC2=O)CC1`: the Ki in assay [1] is reported as 0.398 nM (antagonist). In addition, the pKb in assay [2] was 9.2. With `O=C1C[C@@H](NC2CCS(=O)(=O)CC2)C(=O)NC[C@@H](Cc2ccccc2)NC(=O)[C@H](Cc2ccccc2)NC(=O)[C@H](Cc2c[nH]c3ccccc23)N1`, in assay [1], the Ki is recorded as 0.158 nM (antagonist). Besides, in assay [2], the pKb is 9.3. On to `O=C1C[C@H](NC2CCOCC2)C(=O)N[C@@H](Cc2c[nH]c3ccccc23)C(=O)N[C@@H](Cc2ccccc2)C(=O)N[C@H](Cc2ccccc2)CN1`, for which, in assay [1], the Ki was 6.31 nM (antagonist). Moreover, in assay [2], the pKb was 7.8. Consider `O=C1C[C@@H](NC(=O)CN2CC[S+]([O-])CC2)C(=O)NC[C@@H](Cc2ccccc2)NC(=O)[C@H](Cc2ccccc2)NC(=O)[C@H](Cc2c[nH]c3ccccc23)N1`, for which the Ki in assay [1] is 0.316 nM (antagonist). Moreover, the negative logarithm of the Kb (pKb) in assay [2] is 8.7. Consider `O=C1CCC(=O)N[C@@H](Cc2c[nH]c3ccccc23)C(=O)N[C@@H](Cc2ccccc2)C(=O)N[C@H](Cc2ccccc2)CN1`, for which the pKb in assay [2] is 8.3. `O=C1C[C@@H](NC(=O)CN2CCC(N3CC[S+]([O-])CC3)CC2)C(=O)NC[C@@H](Cc2ccccc2)NC(=O)[C@H](Cc2ccccc2)NC(=O)[C@H](Cc2c[nH]c3ccccc23)N1`: the Ki in assay [1] is 0.251 nM (antagonist). The pKb in assay [2] was 9. Regarding `CN1CCN(CC(=O)N[C@@H]2CC(=O)N[C@@H](Cc3c[nH]c4ccccc34)C(=O)N[C@@H](Cc3ccccc3)C(=O)N[C@H](Cc3ccccc3)CNC2=O)CC1`, in assay [1], the Ki is on record as 1.58 nM (antagonist). Also, the pKb in assay [2] was 8.5. Consider `NS(=O)(=O)N1CCC(N[C@@H]2CC(=O)N[C@@H](Cc3c[nH]c4ccccc34)C(=O)N[C@@H](Cc3ccccc3)C(=O)N[C@H](Cc3ccccc3)CNC2=O)CC1`, for which the Ki in assay [1] was 0.0501 nM (antagonist). Besides, in assay [2], the pKb was 9.5. As to `NC(=O)C1CCN(CC(=O)N[C@@H]2CC(=O)N[C@@H](Cc3c[nH]c4ccccc34)C(=O)N[C@@H](Cc3ccccc3)C(=O)N[C@H](Cc3ccccc3)CNC2=O)CC1`, the Ki in assay [1] is recorded as 0.501 nM (antagonist). Moreover, in assay [2], the pKb is 9.2. For the compound `O=C1C[C@@H](NC[C@H](O)[C@H](O)[C@@H](O[C@H]2O[C@H](CO)[C@@H](O[C@@H]3O[C@@H](CO)[C@H](O)[C@@H](O)[C@@H]3O)[C@H](O)[C@H]2O)[C@H](O)CO)C(=O)NC[C@@H](Cc2ccccc2)NC(=O)[C@H](Cc2ccccc2)NC(=O)[C@H](Cc2c[nH]c3ccccc23)N1`, the Ki in assay [1] is given as 0.501 nM (antagonist). In addition, in assay [2], the pKb was 8.5.

For `O=C1C[C@@H](NC[C@H](O)[C@@H](O)[C@@H](O[C@H]2O[C@H](CO)[C@@H](O)[C@H](O)[C@H]2O)[C@H](O)CO)C(=O)NC[C@@H](Cc2ccccc2)NC(=O)[C@H](Cc2ccccc2)NC(=O)[C@H](Cc2c[nH]c3ccccc23)N1`, the Ki in assay [1] is 0.631 nM (antagonist). Further, the pKb in assay [2] is 8.5. For `CC(=O)N[C@H]1[C@H](NC(=O)CCC(=O)N[C@@H]2CC(=O)N[C@@H](Cc3c[nH]c4ccccc34)C(=O)N[C@@H](Cc3ccccc3)C(=O)N[C@H](Cc3ccccc3)CNC2=O)O[C@H](CO)C(O)[C@@H]1O` (single isomer, unassigned), the Ki in assay [1] is on record as 1.58 nM (antagonist). In assay [2], the pKb was 7.6. As for `CN1CCC(N[C@@H]2CC(=O)N[C@@H](Cc3c[nH]c4ccccc34)C(=O)N[C@@H](Cc3ccccc3)C(=O)N[C@H](Cc3ccccc3)CNC2=O)CC1`, the Ki in assay [1] is on record as 0.2 nM (antagonist). Also, the pKb in assay [2] is 9. Turning to `O=C1C[C@@H](NC2CC[S+]([O-])CC2)C(=O)NC[C@@H](Cc2ccccc2)NC(=O)[C@H](Cc2ccccc2)NC(=O)[C@H](Cc2c[nH]c3ccccc23)N1` (stereo not given in full), the Ki in assay [1] is given as 0.0251 nM (antagonist). For the same compound, in assay [2], the pKb was 9.1. Turning to `CS(=O)(=O)N1CCN([C@@H]2CC(=O)N[C@@H](Cc3c[nH]c4ccccc34)C(=O)N[C@@H](Cc3ccccc3)C(=O)N[C@H](Cc3ccccc3)CNC2=O)CC1`, in assay [1], the Ki is 3.16 nM (antagonist). Besides, the pKb in assay [2] was 9.3. For the compound `O=C1C[C@@H](NC[C@H](O)[C@@H](O)[C@H](O)[C@H](O)CO)C(=O)NC[C@@H](Cc2ccccc2)NC(=O)[C@H](Cc2ccccc2)NC(=O)[C@H](Cc2c[nH]c3ccccc23)N1`, the Ki in assay [1] is 0.398 nM (antagonist). In addition, the pKb in assay [2] was 8.8.

Turning to `O=C1CC(NC(=O)[C@@H](O)[C@H](O)[C@@H](O[C@@H]2O[C@H](CO)[C@H](O)[C@H](O)[C@H]2O)[C@@H](O)CO)C(=O)NC[C@@H](Cc2ccccc2)NC(=O)[C@H](Cc2ccccc2)NC(=O)[C@H](Cc2c[nH]c3ccccc23)N1` (stereo not given in full), in assay [1], the Ki was 3.98 nM (antagonist). Further, in assay [2], the pKb is 8.7. Consider `CS(=O)(=O)N1CCC(N[C@@H]2CC(=O)N[C@@H](Cc3c[nH]c4ccccc34)C(=O)N[C@@H](Cc3ccccc3)C(=O)N[C@H](Cc3ccccc3)CNC2=O)CC1`, for which the Ki in assay [1] is 0.0631 nM (antagonist). The pKb in assay [2] is 9.5. With `NC1CCN([C@@H]2CC(=O)N[C@@H](Cc3c[nH]c4ccccc34)C(=O)N[C@@H](Cc3ccccc3)C(=O)N[C@H](Cc3ccccc3)CNC2=O)CC1`, the Ki in assay [1] is recorded as 5.01 nM (antagonist). In assay [2], the pKb was 8.5. Take `O=C1C[C@@H](N2CCC(N3CCCCC3)CC2)C(=O)NC[C@@H](Cc2ccccc2)NC(=O)[C@H](Cc2ccccc2)NC(=O)[C@H](Cc2c[nH]c3ccccc23)N1`: in assay [1], the Ki was 0.2 nM (antagonist). For the same compound, in assay [2], the pKb was 8.9. On the same counts, the results for `O=C1C[C@@H](NC2CCOCC2)C(=O)N[C@@H](Cc2c[nH]c3ccccc23)C(=O)N[C@@H](Cc2ccccc2)C(=O)N[C@H](Cc2ccccc2)CN1` are 7.94 nM (antagonist) and 7.4. On the same counts, the results for `O=C1C[C@@H](NC(=O)CN2CCC(O)CC2)C(=O)NC[C@@H](Cc2ccccc2)NC(=O)[C@H](Cc2ccccc2)NC(=O)[C@H](Cc2c[nH]c3ccccc23)N1` are 0.126 nM (antagonist) and 9.1.

Turning to `O=C1C[C@@H](NC(=O)CN2CCC[C@H]2CO)C(=O)NC[C@@H](Cc2ccccc2)NC(=O)[C@H](Cc2ccccc2)NC(=O)[C@H](Cc2c[nH]c3ccccc23)N1`, the Ki in assay [1] is reported as 0.316 nM (antagonist). Further, in assay [2], the pKb is 8.9. For the compound `O=C1C[C@@H](NC(=O)CN2CCOCC2)C(=O)NC[C@@H](Cc2ccccc2)NC(=O)[C@H](Cc2ccccc2)NC(=O)[C@H](Cc2c[nH]c3ccccc23)N1`, the pKb in assay [2] was 8.5.
